Source: PubChem BioAssay
FXIa inh: human FXIa protease inhibitors, primary screen, biochemical, 1536-well; Coagulation factor XI (Homo sapiens), P03951; purified FXIa, Boc-Glu-Ala-Arg-AMC fluorogenic substrate; inhibition, % at 5 µM; 220,000 tested, 0.14% active; AID 798, 2007;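 active = inhibition of at least 40%; inactive = inhibition below 40%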;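 also: fluorescence of freed AMC excited at 355 nm; 0% = enzyme without compound and 100% = no enzyme blank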
KLK5 inh: human KLK5 protease inhibitors, primary screen, biochemical, 1536-well; recombinant hK5, fluorogenic AMC substrate cleavage; inhibition, % at 5 µM; 210,000 tested, 0.59% active;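 active = inhibition of 40% or more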;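 also: 0% = enzyme controls without compound and 100% = no-enzyme blanks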
Target sequence (Q9Y337 67-293 limits assumed): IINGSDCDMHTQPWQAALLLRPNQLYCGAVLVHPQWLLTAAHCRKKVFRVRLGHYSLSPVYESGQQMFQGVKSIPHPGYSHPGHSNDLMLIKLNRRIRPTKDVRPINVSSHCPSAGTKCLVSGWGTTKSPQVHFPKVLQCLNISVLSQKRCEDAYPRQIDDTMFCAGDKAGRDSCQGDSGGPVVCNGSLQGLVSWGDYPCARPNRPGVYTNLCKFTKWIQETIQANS
FXIIa inh 1536: human FXIIa protease inhibitors, primary screen, biochemical, 1536-well; purified FXIIa, Boc-QGR-AMC fluorogenic substrate, 2 h; inhibition, % at 5 µM; 220,000 tested, 0.3% active; AID 800, 2007; in the data active = inhibition above about 40%;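 also: 0% = enzyme with no compound and 100% = blank without enzyme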
Calpain2 inh: inhibitors of pig calpain II, primary screen, biochemical, fluorogenic peptide substrate, 1536-well. 220,000 tested, 0.37% active. inhibition, % at 16 µM. purified calpain II, 30 min;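 active = inhibition above about 50%, limit read from the data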
Thrombin inh: human alpha-thrombin inhibitors, primary screen, counter-screen for coagulation protease inhibitor project, biochemical, 1536-well, fluorogenic AMC substrate. 220,000 tested, 0.26% active. Prothrombin (Homo sapiens), P00734. inhibition, % at 5 µM. Boc-VPR-AMC fluorogenic substrate cleavage;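 active = inhibition at or above 40%; inactive = inhibition below 40%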;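 also: 0% = enzyme with no compound and 100% = wells without enzyme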
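signal = AMC fluorescence, 355/460 nm | material = human alpha-thrombin enzyme | control set = enzyme without compound as high, wells lacking enzyme as low | times = reaction at room temperature | read-out basis = percent inhibition scaled between no-compound controls and no-enzyme blanks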
Active calls of the source: *; i = inactive; · = not tested or not shown; ! = not active in a repeat. Only some compounds are listed: those with a hit (about 1.4% of all), similar ones and a draw of the others.

SMILES	FXIa inh	KLK5 inh	FXIIa inh 1536	Calpain2 inh	Thrombin inh
CCC(CO)n1c(SCc2cc(=O)oc3cc(C)ccc23)nc2ccccc2c1=O (configuration not stated)	20.8	-3.5	41.6*	7.7	2.2
Fc1ccc(SCCc2ccccn2)cc1	-1.0	-2.3	40.4*!	1.8	-2.0
O=C(c1cc(COc2c(F)cccc2F)on1)N1CCC(c2ccccc2F)C1 (configuration not stated)	0.2	-1.0	6.5	27.6	-4.9
CC(C)C1Cc2c(C#N)c(N)n(C)c(=S)c2CO1 (configuration not stated)	5.9	53.3*	17.4	5.7	17.9
Cc1occc1C(=O)Nc1cc(C(F)(F)F)ccc1Cl	14.5	27.2	26.7	21.9	50.4*
Cc1ccc(N=Nc2c(N)n(-c3ccccc3)[nH]c2=O)cc1	17.6	40.4*	16.2	7.8	21.8
O=C(CN(C(=O)CSc1nnc(COc2ccccc2)o1)c1ccc(F)cc1)NC1CCCC1	-3.2	1.6	-5.8	21.7	-1.9
O=C(O)c1cccc(NC(=S)NC(=O)c2ccc(-c3ccccc3)cc2)c1	-0.7	14.0	5.6	70.4*	-2.4
O=C(NCCSc1ccccc1)c1ccccc1	-6.4	89.0*	-0.4	-14.9	-0.4
CCOc1ccc(S(=O)(=O)NCCC(=O)OCC(=O)N2CC(=O)Nc3ccccc32)cc1	-3.2	-1.3	5.6	-10.0	-1.6
NC(=O)N[C@@H](Cc1c[nH]c2ccccc12)C(=O)OCC(=O)N1CCCCC1	37.9	30.1	39.2	14.2	-18.6
CCc1cccc(CC)c1NC(=O)COC(=O)c1cccc(-c2ccc(OC(C)=O)cc2)c1	-15.1	-2.8	-7.4	42.2	-10.5
COc1ccc(CNc2nc(-c3ccccc3)nn2C(=O)c2cccs2)cc1	-1.8	-3.2	4.3	-17.8	-7.5
CC(C)[C@H](NC(=O)[C@H](CCCN=C(N)N)NC(=O)NC(Cc1ccccc1)C(=O)O)C(=O)NC(C=O)CCCN=C(N)N (some centres not stated)	43.4*	32.4	47.4*	51.1*	6.9
CCC(=O)c1ccc(OCc2ccc(C(=O)OC)cc2)c(OC)c1	0.8	57.4*	25.1	14.8	13.1
CCN(CC)c1ccc(N=Cc2cc(Br)ccc2O)cc1	1.4	-2.3	8.5	-26.4	1.1
CC(C)c1onc(C(=O)Nc2cccc(Cl)c2)c1[N+](=O)[O-]	-2.1	-6.1	9.2	84.4*	1.5
CC(C)N(Cc1cn[nH]c1-c1ccc(-c2ccccc2)cc1)Cc1nccn1C	-6.9	-3.5	5.9	-7.7	-13.0
CCOC(=O)c1c(NC(=O)CSC(=S)N2CCOCC2)sc(C)c1C	1.2	-6.1	1.6	17.2	-3.3
Cc1ccc2nc(SCc3cn4cccnc4n3)[nH]c2c1	7.2	-4.9	8.4	-13.8	-3.0
O=C(NCc1cccs1)C1CCN(S(=O)(=O)c2ccccc2F)CC1	2.3	0.8	10.0	-12.7	3.4
COc1cc(OC)cc(-n2nnnc2SCC(=O)Nc2ccc(C(C)=O)cc2)c1	-0.4	19.1	8.9	12.3	89.2*
Cc1c(Cl)cccc1NC(=O)COC(=O)CN1C(=O)NC(C)(C)C1=O	-1.9	1.4	1.0	-11.3	-4.6
Cc1cc(NC(=O)NC(C)(C(F)(F)F)C(F)(F)F)no1	-1.1	-0.6	8.0	-7.9	-1.1
O=C(Nc1cc(Cl)cc(Cl)c1)c1cnn2cccnc12	11.5	68.8*	17.9	-1.9	24.3
SMILES	FXIa inh	KLK5 inh	FXIIa inh 1536	Calpain2 inh	Thrombin inh
CCOC(=O)CC1Sc2ccccc2NC1=S (configuration not stated)	3.8	80.3*	0.0	24.3	-6.8
Cc1cccc(OCCSc2cc(C)nc(N)n2)c1	7.7	1.9	-3.0	12.2	2.2
COCCn1c(SCc2nc3scc(-c4ccc(Cl)cc4)c3c(=O)[nH]2)nnc1-c1cccc(C)c1	-3.8	-7.5	5.3	-78.1	-14.7
Cn1c(=O)c(=O)n(C)c2cc(S(=O)(=O)N3CCN(c4cccc(C(F)(F)F)c4)CC3)ccc21	2.9	-10.0	3.4	-33.3	-0.6
CCC1(c2ccccc2)NC(=O)N(CC(=O)N2CCN(S(=O)(=O)c3ccccc3)CC2)C1=O (configuration not stated)	-3.8	-16.5	4.4	11.1	-10.8
O=C(CCS(=O)(=O)CCN1CCOCC1)NCNC(=O)CCS(=O)(=O)CCN1CCOCC1	-4.0	-4.0	2.5	-21.1	-2.1
COc1cc(CN2CCN(c3ccc(C)cc3)CC2)cc([N+](=O)[O-])c1O	-5.1	-7.3	0.7	-6.4	-1.5
CCOC(=O)C1(Cc2ccccc2C(F)(F)F)CCN(CC2CC2)CC1	1.8	5.1	11.9	28.6	-3.9
CCN(CC)S(=O)(=O)c1ccc2c(c1)N(CC(=O)N(CCc1ccncc1)C(C)C)C(=O)CO2	0.1	-3.5	8.8	17.9	3.3
Nc1n[nH]c(N)c1N=Nc1ccc(F)cc1	-5.2	4.0	3.6	50.8*	22.7
CC(=O)Nc1cccc(CP(=O)(c2ccccc2)c2ccccc2)c1	1.5	1.4	6.8	-21.3	1.1
c1ccc(-c2ccc(-c3csnn3)cc2)cc1	1.9	-9.0	10.4	-7.4	2.9
N=C(N)c1ccc(/C=C/c2ccc(C(=N)N)cc2O)cc1	4.8	2.6	6.8	-28.7	-5.3
O=C(C1=C[C@H](C2CCCCC2)C[C@H](OCCCCO)O1)N1CCN(Cc2ccc3c(c2)OCO3)CC1	-0.6	0.4	11.2	-16.2	-5.7
CCc1ccc(NC(=O)C(C)OC(=O)c2ccc(N3CCCC3)c([N+](=O)[O-])c2)cc1 (configuration not stated)	5.0	-0.8	8.8	29.7	-14.9
CCC(=O)n1nc(-c2ccc(OC)cc2)nc1NCc1cccs1	0.7	-4.8	6.8	-16.2	88.9*
Cc1ccc(C)c(C(=O)Cn2ncc(Cl)c(Cl)c2=O)c1	-11.0	-2.7	1.5	-33.6	-6.0
CO/N=C(/CS(=O)(=O)c1ccc(C)cc1)c1ccc(OC)cc1	1.9	-4.1	12.1	8.1	1.5
CCN(CC)c1ccc(/C=N/NS(=O)(=O)c2cccc([N+](=O)[O-])c2)cc1	28.2	-9.9	52.1*	2.9	-14.4
COC(=O)c1ccc(OC)cc1OCC(=O)N1CCN(c2ccc(F)cc2)CC1	-2.5	2.8	0.1	-28.4	-4.4
Cc1cccc(N2C(=O)CS/C2=N\NC(=O)c2ccc(Br)cc2)c1C	24.9	56.6*	13.8	27.3	23.4
C=CCOC(=O)C1=C(C)NC(=S)C(C#N)(CC=C)C1c1ccccc1Cl (configuration not stated)	2.9	-3.6	10.3	17.2	-5.8
CCOc1ccc(N2C(=O)CC(N(Cc3ccco3)C(=O)CCC(=O)O)C2=O)cc1 (configuration not stated)	0.6	0.2	5.2	14.0	-3.2
N#CC1=C(N)NC(SCc2ccc(Cl)cc2)=C(C#N)C12CCCCC2	-7.4	25.0	0.6	64.3*	-4.3
O=C(NCc1ccncc1)c1ccc(Br)o1	34.8	3.1	41.2*	18.6	0.0
CCOC(=O)N1CCN(c2ccc(C(=O)c3cccc(F)c3)cc2)CC1	-7.0	-0.3	-1.8	58.0*	-6.4
Cc1ccc(/C=C/C(=O)Nc2cccc(S(=O)(=O)N3CCOCC3)c2)o1	-5.3	71.6*	7.0	-3.4	39.8
